Data from ChEMBL document CHEMBL3621120, “Discovery of ((4-(5-(Cyclopropylcarbamoyl)-2-methylphenylamino)-5-methylpyrrolo[1,2-f][1,2,4]triazine-6-carbonyl)(propyl)carbamoyloxy)methyl-2-(4-(phosphonooxy)phenyl)acetate (BMS-751324), a Clinical Prodrug of p38α MAP Kinase Inhibitor” (J Med Chem, 2015).
Values after ≈ are worked out from the molar mass of the structure shown. Blank lines part the entries; values can stand above or below the compound they belong to.

Tests used:
[1] = Stability in pH 3.1 solution assessed as half-life at 37 degC; assay type: physicochemical
[2] = Stability in pH 7.4 solution assessed as half-life at 37 degC; assay type: physicochemical
[3] = Stability in pH 1 solution assessed as half-life at 37 degC; assay type: physicochemical
[4] = Chemical stability of the compound in pH 7.4 potassium phosphate buffer at 10 uM incubated for 0.5 hrs by LC/MS/MS method; assay type: physicochemical; conditions: read-out: Stability
Procedure, shortened: (§1)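 Compound at 10 µM in 89 mM potassium phosphate buffer, pH 7.4, 37 °C, incubated with or without porcine liver esterase; started by compound addition, aliquots at 0, 15, 30, 60 min, acetonitrile added, centrifuged at 4 °C, remaining compound measured by LC/MS/MS.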

[5] = Chemical stability of the compound in pH 7.4 potassium phosphate buffer at 10 uM incubated for 1 hr by LC/MS/MS method; assay type: physicochemical; conditions: read-out: Stability; procedure, shortened: as §1
Caco-2 [6] = assay: Drug level in apical side of human Caco2 cells incubated at 37 degC for 2 hrs; assay type: ADME, cell-based; conditions: caco-2, 2 h
Procedure, shortened: (§2)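 Compounds loaded on apical side of Caco-2 monolayers and incubated at 37 °C for 2 h; prodrug, intermediate and parent measured on apical and basal sides.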

[7] = Chemical stability of the compound in pH 7.4 potassium phosphate buffer at 10 uM incubated for 0.25 hrs by LC/MS/MS method; assay type: physicochemical; conditions: read-out: Stability; procedure, shortened: as §1
Liver carboxylesterase [8] = target: T1, Liver carboxylesterase (Sus scrofa, UniProt Q29550); assay: Stability assessed as porcine liver esterase-mediated drug degradation by measuring compound remaining level in pH 7.4 potassium phosphate buffer at 10 uM incubated for 0.5 hrs by LC/MS/MS; assay type: ADME, tissue-based; conditions: pig, read-out: Stability
T1 sequence (Q29550 whole entry): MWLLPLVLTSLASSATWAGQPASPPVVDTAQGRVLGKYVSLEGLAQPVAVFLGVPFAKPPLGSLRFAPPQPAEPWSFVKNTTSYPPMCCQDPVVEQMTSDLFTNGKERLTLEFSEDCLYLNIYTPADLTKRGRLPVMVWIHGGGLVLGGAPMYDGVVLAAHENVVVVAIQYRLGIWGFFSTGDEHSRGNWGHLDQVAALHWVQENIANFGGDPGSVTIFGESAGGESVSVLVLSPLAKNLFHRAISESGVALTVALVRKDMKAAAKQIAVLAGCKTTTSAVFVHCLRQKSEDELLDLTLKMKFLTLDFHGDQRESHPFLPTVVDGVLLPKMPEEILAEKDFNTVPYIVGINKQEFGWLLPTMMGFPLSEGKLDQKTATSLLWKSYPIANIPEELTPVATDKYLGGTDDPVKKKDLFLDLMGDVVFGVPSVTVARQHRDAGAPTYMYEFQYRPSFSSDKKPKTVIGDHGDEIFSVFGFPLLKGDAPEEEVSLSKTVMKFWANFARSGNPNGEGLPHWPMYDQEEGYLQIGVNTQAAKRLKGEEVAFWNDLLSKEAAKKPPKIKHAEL
Procedure, shortened: (§3)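 Porcine liver esterase with substrate at 10 µM in 89 mM potassium phosphate pH 7.4, 37 °C. Reaction started by adding compound. Aliquots taken at 0, 15, 30 and 60 min and quenched with acetonitrile. After centrifugation at 4 °C, percent remaining quantified by LC/MS/MS.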

Liver carboxylesterase [9] = target: T1, Liver carboxylesterase; assay: Stability assessed as porcine liver esterase-mediated drug degradation by measuring compound remaining level in pH 7.4 potassium phosphate buffer at 10 uM incubated for 0.25 hrs by LC/MS/MS; assay type: ADME, tissue-based; conditions: pig, read-out: Stability; procedure, shortened: as §3
Liver carboxylesterase [10] = target: T1, Liver carboxylesterase; assay: Stability assessed as porcine liver esterase-mediated drug degradation by measuring compound remaining level in pH 7.4 potassium phosphate buffer at 10 uM incubated for 1 hr by LC/MS/MS; assay type: ADME, tissue-based; conditions: pig, read-out: Stability; procedure, shortened: as §3
[11] = Cmax in Sprague-Dawley rat at 100 mg/kg, po after 24 hrs by LC/MS/MS method; assay type: ADME, organism-based; parameters: dose 100 mg/kg, route oral; conditions: in vivo
[12] = AUC in Sprague-Dawley rat at 1 mg/kg, po after 24 hrs by LC/MS/MS method; assay type: ADME, organism-based; parameters: time < 24 hr, dose 1 mg/kg, route oral; conditions: in vivo
Rattus norvegicus [13] = assay: Bioavailability in Sprague-Dawley rat at 100 mg/kg, po after 24 hrs by LC/MS/MS method; assay type: ADME, organism-based; conditions: in vivo
[14] = AUC in Sprague-Dawley rat at 10 mg/kg, po after 24 hrs by LC/MS/MS method; assay type: ADME, organism-based; parameters: time < 24 hr, dose 10 mg/kg, route oral; conditions: in vivo
[15] = AUC in Sprague-Dawley rat at 100 mg/kg, po after 24 hrs by LC/MS/MS method; assay type: ADME, organism-based; parameters: time < 24 hr, dose 100 mg/kg, route oral; conditions: in vivo
Caco-2 [16] = assay: Drug level in basal side of human Caco2 cells assessed as BMS-582949 level incubated at 37 degC for 2 hrs; assay type: ADME, cell-based; conditions: caco-2, 2 h; procedure, shortened: as §2
[17] = Bioavailability in Sprague-Dawley rat at 1 mg/kg, po after 24 hrs by LC/MS/MS method; assay type: ADME, organism-based; conditions: in vivo
[18] = AUC (0 to 24 hrs) in Lewis rat adjuvant arthritis model at 3 mg/kg, po bid beginning on day 11 post adjuvant challenge; assay type: ADME, organism-based; parameters: dose 3 mg/kg, time < 24 hr, route oral; conditions: in vivo
[19] = AUC in cynomolgus monkey at 10 mg/kg, po after 24 hrs by LC/MS/MS method; assay type: ADME, organism-based, Macaca fascicularis; parameters: dose 10 mg/kg, time < 24 hr, route oral; conditions: in vivo
[20] = Bioavailability in Sprague-Dawley rat at 10 mg/kg, po after 24 hrs by LC/MS/MS method; assay type: ADME, organism-based; conditions: in vivo
Caco-2 [21] = assay: Drug level in apical side of human Caco2 cells assessed as BMS-582949 level incubated at 37 degC for 2 hrs; assay type: ADME, cell-based; conditions: caco-2, 2 h; procedure, shortened: as §2
[22] = AUC (0 to 24 hrs) in Lewis rat adjuvant arthritis model at 1 mg/kg, po bid beginning on day 11 post adjuvant challenge; assay type: ADME, organism-based; parameters: dose 1 mg/kg, time < 24 hr, route oral; conditions: in vivo
[23] = Cmax in cynomolgus monkey at 10 mg/kg, po after 24 hrs by LC/MS/MS method; assay type: ADME, organism-based, Macaca fascicularis; parameters: dose 10 mg/kg, route oral; conditions: in vivo
[24] = Cmax in Sprague-Dawley rat at 10 mg/kg, po after 24 hrs by LC/MS/MS method; assay type: ADME, organism-based; parameters: dose 10 mg/kg, route oral; conditions: in vivo
[25] = Bioavailability in cynomolgus monkey at 10 mg/kg, po after 24 hrs by LC/MS/MS method; assay type: ADME, organism-based, Macaca fascicularis; conditions: in vivo
[26] = Cmax in Sprague-Dawley rat at 1 mg/kg, po after 24 hrs by LC/MS/MS method; assay type: ADME, organism-based; parameters: dose 1 mg/kg, route oral; conditions: in vivo
[27] = Solubility in pH 1.2 solution; conditions: buffer
Rattus norvegicus [28] = assay: Inhibition of LPS-induced TNFalpha level in Lewis rat at 0.03 to 10 mg/kg, po dosed 1 hr before LPS challenge and measured 90 mins post LPS challenge by ELISA method; assay type: functional
Procedure, shortened: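 Male Lewis rats (200-250 g) dosed orally 1 h before IP injection of 10ug E. coli O111:B4 LPS in 1.0 mL sterile saline; prodrug as suspension in 0.75% Methocel, 0.1% Tween 80, parent in PEG 300, controls given vehicle. Blood taken 90 min after LPS; serum TNF measured by ELISA; ED50 expressed as parent equivalent.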

Rattus norvegicus [29] = assay: Inhibition of paw swelling in Lewis rat adjuvant arthritis model assessed as reduction in hind paw volume at 1 mg/kg, po bid beginning on day 11 post adjuvant challenge by volume displacement plethysmometry method relative to control; assay type: functional; conditions: 264 h
Procedure, shortened: (§4)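 Male Lewis rats given complete Freund's adjuvant on day 1; from day 11 compounds dosed orally BID in 0.5 mL vehicle (prodrug as aqueous suspension in 0.75% Methocel, 0.1% Tween 80; parent in PEG 300). Paw volume measured 3 times per week for rest of study; paw swelling inhibition reported.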

Rattus norvegicus [30] = assay: Inhibition of paw swelling in Lewis rat adjuvant arthritis model assessed as reduction in hind paw volume at 3 mg/kg, po bid beginning on day 11 post adjuvant challenge by volume displacement plethysmometry method relative to control; assay type: functional; conditions: 264 h; procedure, shortened: as §4
[31] = Solubility in pH 6.5 solution; conditions: buffer
[32] = Chemical stability of the compound in acidic pH solution; assay type: physicochemical
[33] = Chemical stability of the compound in neutral pH solution; assay type: physicochemical
[34] = Chemical Stability of the compound in pH 1 solution; assay type: physicochemical; conditions: buffer

half-life [1]: < 0.25 h
half-life [2]: 20 h
half-life [3]: < 0.25 h
Structure (SMILES): CCCNC(=O)c1cn2ncnc(N(COP(=O)([O-])O)c3cc(C(=O)NC4CC4)ccc3C)c2c1C.[Na+]

remaining at 0.5 h, 10 µM [4]: 93%
remaining at 1 h, 10 µM [5]: 75%
Drug uptake (Caco-2 [6]): Active
remaining at 0.25 h, 10 µM [7]: 100%
remaining at 0.5 h, 10 µM (Liver carboxylesterase [8]): 6.9%
remaining at 0.25 h, 10 µM (Liver carboxylesterase [9]): 8.2%
remaining at 1 h, 10 µM (Liver carboxylesterase [10]): 5.8%
Structure (SMILES): CCCN(C(=O)OCOC(=O)Cc1ccc(O)cc1)C(=O)c1cn2ncnc(Nc3cc(C(=O)NC4CC4)ccc3C)c2c1C

Cmax [11]: 3000 nM
AUC at 24 h [12]: 4.2 µM·h
F (Rattus norvegicus [13]): 4.3%
AUC at 24 h [14]: 23 µM·h
AUC at 24 h [15]: 3 µM·h
Drug uptake (Caco-2 [16]): Active
bioavailability [17]: 55%
AUC at 24 h [18]: 25.3 µM·h
AUC at 24 h [19]: 7.6 µM·h
bioavailability [20]: 31%
Drug uptake (Caco-2 [21]): Active
AUC at 24 h [22]: 6.7 µM·h
Cmax [23]: 1000 nM
Cmax [24]: 4300 nM
bioavailability [25]: 16%
Cmax [26]: 800 nM
solubility [27]: 280 µg/mL (≈ 689 µM)
solubility [31]: 3 µg/mL (≈ 7.38 µM)
Structure (SMILES): CCCNC(=O)c1cn2ncnc(Nc3cc(C(=O)NC4CC4)ccc3C)c2c1C [BMS-582949]
ED50 (Rattus norvegicus [28]): 0.88 mg
inhibition in vivo at 1 mg/kg (Rattus norvegicus [29]): 27%
inhibition in vivo at 3 mg/kg (Rattus norvegicus [30]): 35%

Stability [32]: Stable
Stability [33]: Stable
Structure (SMILES): CCCN(C(=O)OCOC(=O)/C=C/C(=O)O)C(=O)c1cn2ncnc(Nc3cc(C(=O)NC4CC4)ccc3C)c2c1C

half-life [1]: < 0.25 h
half-life [2]: 54 h
half-life [3]: < 0.25 h
Structure (SMILES): CCCN(COP(=O)(O)O)C(=O)c1cn2ncnc(Nc3cc(C(=O)NC4CC4)ccc3C)c2c1C.CCN(C(C)C)C(C)C

Stability [34]: Stable
Stability [33]: Unstable
Structure (SMILES): CCCN(C(=O)OCOP(=O)(O)O)C(=O)c1cn2ncnc(Nc3cc(C(=O)NC4CC4)ccc3C)c2c1C

half-life [1]: < 0.25 h
half-life [2]: 257 h
half-life [3]: < 0.25 h
Structure (SMILES): CCCNC(=O)c1cn2ncnc(Nc3cc(C(=O)N(COP(=O)(O)O)C4CC4)ccc3C)c2c1C.CCN(C(C)C)C(C)C
